# Results: ChEMBL document CHEMBL3763047, “Flavonoid derivatives as selective ABCC1 modulators: Synthesis and functional characterization” (Eur J Med Chem, 2016)
# Activity calls are given as the source filed them. No cut-off for these calls is given here.
# How the values were obtained:
# [1] = target: ATP-dependent translocase ABCB1 (Homo sapiens, UniProt P08183); assay: Inhibition of ABCB1 in human KBV1 cells assessed as inhibition of calcein-AM efflux; format: cell-based
# [2] = target: T1, Broad substrate specificity ATP-binding cassette transporter ABCG2 (Homo sapiens, UniProt Q9UNQ0); assay: Inhibition of ABCG2 in human MCF7/Topo cells by Hoechst 33342 assay; format: cell-based
# T1 sequence (Q9UNQ0 whole entry): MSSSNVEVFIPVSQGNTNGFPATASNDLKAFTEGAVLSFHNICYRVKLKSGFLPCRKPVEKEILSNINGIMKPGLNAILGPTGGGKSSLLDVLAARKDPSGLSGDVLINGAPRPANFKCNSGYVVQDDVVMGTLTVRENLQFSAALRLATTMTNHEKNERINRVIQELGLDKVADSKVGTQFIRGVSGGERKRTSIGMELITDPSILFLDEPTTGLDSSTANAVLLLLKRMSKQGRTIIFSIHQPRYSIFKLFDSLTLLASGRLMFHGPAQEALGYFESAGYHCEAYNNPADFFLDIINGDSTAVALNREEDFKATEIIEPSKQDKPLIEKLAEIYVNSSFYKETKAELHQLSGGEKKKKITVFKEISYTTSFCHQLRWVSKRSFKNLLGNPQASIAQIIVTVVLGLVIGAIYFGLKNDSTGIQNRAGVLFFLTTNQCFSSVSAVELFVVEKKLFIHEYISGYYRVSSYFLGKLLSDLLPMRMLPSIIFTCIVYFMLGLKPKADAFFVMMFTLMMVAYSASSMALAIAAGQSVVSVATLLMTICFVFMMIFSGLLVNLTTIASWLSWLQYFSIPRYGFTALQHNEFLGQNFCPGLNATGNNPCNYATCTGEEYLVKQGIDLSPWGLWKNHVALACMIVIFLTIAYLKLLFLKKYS
# [3] = target: T2, Multidrug resistance-associated protein 1 (Homo sapiens, UniProt P33527); assay: (§1) Inhibition of human MRP1 expressed in MDCK2 cells assessed as inhibition of calcein-AM efflux at 30 uM relative to reversan; format: cell-based, MDCK-II; settings: mdck-ii, 30 µM
# T2 sequence (P33527 whole entry): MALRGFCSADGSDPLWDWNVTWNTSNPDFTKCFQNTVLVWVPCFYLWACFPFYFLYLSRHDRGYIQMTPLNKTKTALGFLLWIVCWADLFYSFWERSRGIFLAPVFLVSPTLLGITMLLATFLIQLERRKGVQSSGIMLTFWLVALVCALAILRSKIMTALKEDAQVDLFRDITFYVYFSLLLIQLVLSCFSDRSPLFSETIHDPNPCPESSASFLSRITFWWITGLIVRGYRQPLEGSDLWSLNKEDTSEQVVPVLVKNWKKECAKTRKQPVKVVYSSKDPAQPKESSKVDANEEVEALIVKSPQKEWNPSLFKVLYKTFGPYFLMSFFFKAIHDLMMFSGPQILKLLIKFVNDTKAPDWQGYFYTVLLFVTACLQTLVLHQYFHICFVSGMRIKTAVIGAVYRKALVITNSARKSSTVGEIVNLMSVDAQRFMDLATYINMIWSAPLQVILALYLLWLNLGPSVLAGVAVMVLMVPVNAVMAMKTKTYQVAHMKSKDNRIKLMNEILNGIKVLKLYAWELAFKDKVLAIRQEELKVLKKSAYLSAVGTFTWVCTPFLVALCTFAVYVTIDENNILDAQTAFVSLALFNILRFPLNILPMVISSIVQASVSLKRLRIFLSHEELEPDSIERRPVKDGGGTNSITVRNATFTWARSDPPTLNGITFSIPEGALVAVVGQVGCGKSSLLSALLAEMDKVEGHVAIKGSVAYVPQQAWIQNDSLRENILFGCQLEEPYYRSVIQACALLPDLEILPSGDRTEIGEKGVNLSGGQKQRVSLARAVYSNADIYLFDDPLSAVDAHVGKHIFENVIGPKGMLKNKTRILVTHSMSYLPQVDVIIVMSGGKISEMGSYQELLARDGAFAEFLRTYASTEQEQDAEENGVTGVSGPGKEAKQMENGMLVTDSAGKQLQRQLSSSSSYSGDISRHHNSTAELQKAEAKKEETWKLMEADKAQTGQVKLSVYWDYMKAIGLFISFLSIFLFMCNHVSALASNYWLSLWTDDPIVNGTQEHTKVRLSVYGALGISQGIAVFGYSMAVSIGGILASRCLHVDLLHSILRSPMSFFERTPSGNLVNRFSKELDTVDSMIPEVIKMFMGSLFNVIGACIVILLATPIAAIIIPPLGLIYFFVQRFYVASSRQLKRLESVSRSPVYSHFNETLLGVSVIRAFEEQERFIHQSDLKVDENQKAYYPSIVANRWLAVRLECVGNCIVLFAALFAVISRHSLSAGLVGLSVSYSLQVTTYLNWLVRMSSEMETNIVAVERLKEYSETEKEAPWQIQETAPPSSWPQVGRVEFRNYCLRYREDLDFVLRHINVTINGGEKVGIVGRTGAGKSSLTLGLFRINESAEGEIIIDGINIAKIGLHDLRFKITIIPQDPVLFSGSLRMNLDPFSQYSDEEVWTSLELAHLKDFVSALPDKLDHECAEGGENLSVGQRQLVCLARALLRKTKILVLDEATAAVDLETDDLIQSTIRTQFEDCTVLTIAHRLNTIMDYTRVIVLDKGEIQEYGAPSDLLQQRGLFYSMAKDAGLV
# Procedure, shortened: (§2)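 MDCKII-MRP1 cells seeded at 20,000–25,000/well and washed next day with HEPES loading buffer, pH 7.4. Loaded 60 min at 37 °C with 0.5 µM calcein-AM in buffer with BSA and pluronic F127, plus compound (10 nM–100 µM). Cells were PFA-fixed, fluorescence read at 485/535 nm, DMSO control subtracted. […] Mean ± SEM, 2–4 experiments in triplicate.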
# [4] = target: ABCB1 (P-glycoprotein) (Homo sapiens, UniProt P08183); assay: Inhibition of ABCB1 in human KBV1 cells assessed as inhibition of calcein-AM efflux at 1 uM relative to tariquidar; format: cell-based; settings: probe calcein-AM, read-out: Imax
# Chain of ABCB1 (P-glycoprotein) (P08183 whole entry): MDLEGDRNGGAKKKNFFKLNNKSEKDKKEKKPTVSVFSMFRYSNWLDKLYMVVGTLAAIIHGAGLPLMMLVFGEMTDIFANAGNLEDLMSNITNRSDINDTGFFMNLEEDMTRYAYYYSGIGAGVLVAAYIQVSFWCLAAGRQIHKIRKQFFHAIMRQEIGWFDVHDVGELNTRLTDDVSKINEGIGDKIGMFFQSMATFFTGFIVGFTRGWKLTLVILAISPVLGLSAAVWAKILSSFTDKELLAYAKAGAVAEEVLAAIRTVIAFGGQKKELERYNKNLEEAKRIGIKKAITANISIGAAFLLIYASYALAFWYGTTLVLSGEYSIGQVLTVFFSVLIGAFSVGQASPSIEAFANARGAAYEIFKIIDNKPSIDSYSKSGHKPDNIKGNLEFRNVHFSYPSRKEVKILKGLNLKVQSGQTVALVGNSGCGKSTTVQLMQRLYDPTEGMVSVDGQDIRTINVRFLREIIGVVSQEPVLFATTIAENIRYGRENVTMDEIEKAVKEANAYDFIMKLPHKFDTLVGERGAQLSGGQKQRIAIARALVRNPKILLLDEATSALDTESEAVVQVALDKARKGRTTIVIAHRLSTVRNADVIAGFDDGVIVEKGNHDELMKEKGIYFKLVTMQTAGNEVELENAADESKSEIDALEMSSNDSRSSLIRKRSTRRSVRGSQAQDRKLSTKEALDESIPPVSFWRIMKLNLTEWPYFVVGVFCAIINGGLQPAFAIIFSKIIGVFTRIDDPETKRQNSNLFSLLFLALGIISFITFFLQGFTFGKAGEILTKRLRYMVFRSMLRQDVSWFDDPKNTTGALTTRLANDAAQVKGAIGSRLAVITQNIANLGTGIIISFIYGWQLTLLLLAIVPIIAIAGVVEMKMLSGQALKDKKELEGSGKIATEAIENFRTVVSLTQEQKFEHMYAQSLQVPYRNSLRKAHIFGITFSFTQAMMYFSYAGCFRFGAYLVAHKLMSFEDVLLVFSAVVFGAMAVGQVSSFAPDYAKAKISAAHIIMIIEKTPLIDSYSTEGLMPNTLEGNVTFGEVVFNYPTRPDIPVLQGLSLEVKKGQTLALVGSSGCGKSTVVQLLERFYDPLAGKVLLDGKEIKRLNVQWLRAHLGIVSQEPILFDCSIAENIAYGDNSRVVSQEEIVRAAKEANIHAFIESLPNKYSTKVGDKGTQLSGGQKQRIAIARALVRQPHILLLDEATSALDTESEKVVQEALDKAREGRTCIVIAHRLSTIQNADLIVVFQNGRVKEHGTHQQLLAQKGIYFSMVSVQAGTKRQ
# [5] = target: MRP1 (ABCC1) (Homo sapiens, UniProt P33527); assay: as §1; format: cell-based, MDCK-II; settings: MDCK2 cells expressing human MRP1, probe calcein-AM, read-out: Imax; procedure, shortened: as §2
# Chain of MRP1 (ABCC1) (P33527 whole entry): as the sequence (P33527 whole entry) above
# [6] = target: T3, ABCG2 (BCRP) (Homo sapiens, UniProt Q9UNQ0); assay: Inhibition of ABCG2 in human MCF7/Topo cells at 10 uM by Hoechst 33342 assay relative to fumitremorgin C; format: cell-based; settings: probe Hoechst 33342, read-out: Imax
# T3 sequence (Q9UNQ0 whole entry): T1 sequence (Q9UNQ0 whole entry)
# Procedure, shortened: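 Hoechst 33342 microplate assay in ABCG2-overexpressing MCF-7/Topo cells, kept in EMEM with 10% FCS and 550 nM topotecan. Imax relative to 10 µM fumitremorgin C (100%). IC50 from four-parameter logistic fit. Mean ± SEM, 2–4 experiments.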
# [7] = test system: HaCaT; assay: Cytotoxicity against human HaCaT cells at 1 to 10 uM after 140 hrs by kinetic crystal violet staining based assay; format: cell-based
# Procedure, shortened: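 Spontaneously immortalized human HaCaT keratinocytes in RPMI-1640 with pyruvate, HEPES and added glucose, pre-treated with EDTA before trypsinization. Cytotoxicity followed in a kinetic assay.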
# [8] = Chemical stability in DMEM culture medium supplemented with 10% FCS at 37 degC after 48 hrs by RP-HPLC analysis; format: physicochemical; settings: cattle
# Procedure, shortened: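 Compounds held in DMEM with 10% FCS at 37 °C for up to 48 h, then analysed for degradation.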
# [9] = test system: MDCK2; assay: Antiproliferative activity against human ABCC1 transfected MDCK2 cells assessed as reduction in cell proliferation at 1.5 uM by crystal violet staining based assay; format: functional
# [10] = test system: MDCK2; assay: Antiproliferative activity against human ABCC1 transfected MDCK2 cells assessed as reduction in cell proliferation at 10 uM by crystal violet staining based assay; format: functional
# Procedure, shortened: (§3)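 MDCKII-MRP1 cells transfected with human ABCC1, kept in DMEM with 10% FCS at 37 °C and 5% CO₂. Kinetic crystal violet chemosensitivity assay with the modulator alone; proliferation followed over time.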
# [11] = Cytotoxicity against human ABCC1 transfected MDCK2 cells assessed as reduction in cell proliferation at 10 uM by crystal violet staining based assay; format: ADME, Canis lupus familiaris; settings: dog, mdck-ii; procedure, shortened: as §3
# [12] = target: T2, Multidrug resistance-associated protein 1; assay: Inhibition of human ABCC1 transfected in MDCK2 cells assessed as potentiation of etoposide-induced cytotoxicity at 1 uM by crystal violet staining based assay; format: cell-based; settings: mdck-ii
# [13] = target: T2, Multidrug resistance-associated protein 1; assay: Inhibition of human ABCC1 transfected in MDCK2 cells assessed as potentiation of doxorubicin-induced cytotoxicity at 1 and 5 uM by crystal violet staining based assay; format: cell-based; settings: mdck-ii
# [14] = test system: Plasma; assay: Metabolic stability in NMRI mouse plasma assessed as compound degradation at 140 uM after 1 min to 24 hrs by RP-HPLC analysis
# [15] = target: T2, Multidrug resistance-associated protein 1; assay: Inhibition of human ABCC1 transfected in MDCK2 cells assessed as potentiation of etoposide-induced cytotoxicity at 1 and 5 uM by crystal violet staining based assay; format: cell-based; settings: mdck-ii
# [16] = target: T1, Broad substrate specificity ATP-binding cassette transporter ABCG2; assay: Inhibition of human ABCG2 expressed in HEK293 cells by mitoxantrone flow cytometric analysis; format: cell-based
# Chain of ATP-dependent translocase ABCB1 (P08183 whole entry): as the sequence (P08183 whole entry) above
SMILES,IC50 ([1]; read-out: IC50),IC50 ([2]; read-out: IC50),IC50 ([1]; kbv1),IC50 ([2]; mcf7/topo),inhibition at 30 µM [5],Emax at 10 µM [6],other results
COc1cc(OC)c2c(=O)cc(N3CCN(Cc4ccc(S(C)(=O)=O)cc4)CC3)oc2c1,–,–,Not Active,Not Active,–,–,–
CN(C)C(=O)CCSC(SCCC(=O)[O-])c1cccc(/C=C/c2ccc3ccc(Cl)cc3n2)c1.[Na+] (stereo not drawn),–,–,Not Active,Not Active,–,–,–
COc1cc(OC)c2c(=O)cc(NCCCN3CCOCC3)oc2c1,–,–,Not Active,Not Active,14%,–,–
COc1cc2c(cc1OC)CN(CCc1ccc(NC(=O)c3cc(OC)c(OC)cc3NC(=O)c3cnc4ccccc4c3)cc1)CC2,0.22 µM,–,–,–,–,–,–
COc1cc(OC)c2c(=O)cc(N3CCN(CCc4ccc([N+](=O)[O-])cc4)CC3)oc2c1,33 µM,36.9 µM,–,–,118%,31.9%,inhibition at 1 µM [4]: 54.8%; Activity [7]: Non-toxic; Stability [8]: Stable
COc1cc([C@@H]2c3cc4c(cc3[C@@H](O[C@@H]3O[C@@H]5CO[C@@H](C)O[C@H]5[C@H](O)[C@H]3O)[C@H]3COC(=O)[C@H]23)OCO4)cc(OC)c1O,–,–,–,–,–,–,Activity [9]: Active; Activity [10]: Active
COc1cc(OC)c2c(=O)cc(N3CCN(Cc4ccc5nonc5c4)CC3)oc2c1,–,–,Not Active,Not Active,120%,–,Activity [11]: Non-toxic; inhibition (INH) [12]: Active; inhibition (INH) [13]: Active; Activity [7]: Non-toxic; Stability [8]: Stable; Stability [14]: Stable
COc1cc(OC)c2c(=O)cc(N3CCN(Cc4ccc(N)cc4)CC3)oc2c1,–,–,Not Active,Not Active,–,–,–
COc1cc(OC)c2c(=O)cc(C(=O)N3CCN(Cc4ccc([N+](=O)[O-])cc4)CC3)oc2c1,58.2 µM,> 100 µM,–,–,73.1%,–,inhibition at 1 µM [4]: 33.4%; Activity [7]: Non-toxic
COc1cc(OC)c2c(=O)cc(N3CCN(Cc4ccc(C#N)cc4)CC3)oc2c1,> 100 µM,99.7 µM,–,–,115%,59.1%,–
COc1cc(OC)c2c(=O)cc(N3CCN(CCc4ccccc4)CC3)oc2c1,–,> 100 µM,Not Active,–,44.5%,–,Activity [7]: Non-toxic; Stability [8]: Stable
COc1cc(OC)c2c(=O)cc(N3CCN(Cc4ccc(S(=O)(=O)C(F)(F)F)cc4)CC3)oc2c1,> 100 µM,> 100 µM,–,–,98.8%,–,–
COc1cc(OC)c2c(=O)cc(N3CCN(Cc4ccc(SC(F)(F)F)cc4)CC3)oc2c1,36.6 µM,> 100 µM,–,–,136%,–,inhibition at 1 µM [4]: 29.4%
COc1cc(O)c2c(=O)cc(C(=O)N3CCN(Cc4ccccc4[N+](=O)[O-])CC3)oc2c1,–,34.9 µM,Not Active,–,68.8%,90.5%,–
COc1ccc(CCNC(=O)c2cc(=O)c3c(OCc4ccccc4)cccc3o2)cc1OC,–,–,Not Active,–,–,108%,–

# Now from value to compound, other results behind:
IC50 ([1]; read-out: IC50),IC50 ([2]; read-out: IC50),IC50 ([1]; kbv1),IC50 ([2]; mcf7/topo),inhibition at 30 µM [5],Emax at 10 µM [6],SMILES,other results
31.3 µM,> 100 µM,–,–,–,–,COc1cc(OC)c2c(=O)cc(N3CCN(Cc4ccc(C(F)(F)F)cc4)CC3)oc2c1,Imax [3]: 158.6%; inhibition at 1 µM [4]: 21.8%
–,–,Not Active,Not Active,38.8%,–,COc1cccc2oc(N3CCN(Cc4ccc([N+](=O)[O-])cc4)CC3)cc(=O)c12,–
–,–,Not Active,Not Active,19.7%,–,COc1cc(OC)c2c(=O)cc(N3CCN(C(=O)c4ccc([N+](=O)[O-])cc4)CC3)oc2c1,–
–,–,Not Active,–,64.1%,22.6%,COc1cc(OC)c2c(=O)cc(N3CCN(c4ccc([N+](=O)[O-])cc4)CC3)oc2c1,–
–,> 100 µM,Not Active,–,–,–,COc1ccc(CN2CCN(c3cc(=O)c4c(OC)cc(OC)cc4o3)CC2)cc1,–
58.5 µM,66.6 µM,–,–,141%,50.4%,COc1cc(OC)c2c(=O)cc(N3CCN(Cc4ccc(F)c(F)c4)CC3)oc2c1,inhibition at 1 µM [4]: 14.3%
> 100 µM,37.6 µM,–,–,68.8%,72.6%,COc1cc(OC)c2c(=O)cc(N3CCN(Cc4ccccc4[N+](=O)[O-])CC3)oc2c1,–
–,12 µM,Not Active,–,70.5%,23.1%,COc1cc(O)c2c(=O)cc(C(=O)N3CCN(Cc4ccc([N+](=O)[O-])cc4)CC3)oc2c1,Activity [7]: Non-toxic; Stability [8]: Stable
–,–,Not Active,Not Active,–,–,COc1cc(OC)c2c(=O)cc(N3CCN(C)CC3)oc2c1,–
32.8 µM,38.2 µM,–,–,–,44%,COc1cc(OC)c2c(=O)cc(N3CCN(Cc4cccc([N+](=O)[O-])c4)CC3)oc2c1,Imax [3]: 193.3%; inhibition at 1 µM [4]: 29.2%
> 100 µM,> 100 µM,–,–,118%,–,COC(=O)c1ccc(CN2CCN(c3cc(=O)c4c(OC)cc(OC)cc4o3)CC2)cc1,–
83.9 µM,> 100 µM,–,–,139%,–,COc1cc(OC)c2c(=O)cc(C(=O)N3CCN(CCc4ccc([N+](=O)[O-])cc4)CC3)oc2c1,inhibition at 1 µM [4]: 37.7%; Activity [7]: Non-toxic; Stability [8]: Stable
–,87.8 µM,Not Active,–,130%,56.9%,COc1cc(OC)c2c(=O)cc(N3CCN(Cc4ccc([N+](=O)[O-])cc4)CC3)oc2c1,Activity [7]: Non-toxic; Stability [8]: Stable
–,–,Not Active,Not Active,–,–,COc1cc(OC)c2c(=O)cc(N3CCN(Cc4ccccc4)CC3)oc2c1,–
–,> 100 µM,Not Active,–,–,–,COc1cc(OC)c2c(=O)cc(NCCc3ccc(OC)c(OC)c3)oc2c1,–
–,–,Not Active,Not Active,–,–,COc1cc(OC)c2c(=O)cc(N3CCN(Cc4ccc(NC(C)=O)cc4)CC3)oc2c1,–
6.8 µM,–,–,–,–,–,O=C(NCCCN1CCOCC1)c1cnn2c(-c3ccccc3)cc(-c3ccccc3)nc12,inhibition at 1 µM [4]: 143%; Activity [11]: Non-toxic; inhibition (INH) [15]: Active; inhibition (INH) [13]: Active
15.8 µM,16.3 µM,–,–,–,84.1%,O=C(c1cc(=O)c2c(OCc3ccccc3)cccc2o1)N1CCN(Cc2ccccc2)CC1,inhibition at 1 µM [4]: 34.3%; % inhibition [16]: 9.8%
